Source: PubChem
MsrA inh = bovine MsrA inhibition; 360,000 compounds, 0.75% hits; purified bovine MsrA, absorbance read-out; inhibition, % at 15.5 µM; in the data active means inhibition above about 4.5%;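 further: 0% = vehicle wells with enzyme and 100% = reference inhibitor wells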
bovine MsrA act = bovine methionine sulfoxide reductase A activation; purified bovine MsrA, absorbance read-out; 360,000 compounds, 0.3% hits; activation, % at 10.6 µM; in the data active means activation above about 7.5%;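 further: 0% = vehicle and 100% = reference activator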
ARFGAP1 inhibitor = inhibits rat ARF GTPase activating protein 1. Arfgap1-stimulated ARF1 GTP hydrolysis, GDP FP detection. inhibition, % at 16.5 µM. 360,000 compounds, 0.26% hits;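 active means inhibition above a per-plate limit, mean inhibition of low control wells plus 3 SD, cut at about 25% in these data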;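 further: 0% = DMSO wells with enzyme and 100% = wells lacking Arfgap1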
Target sequence (Q62848 1-136 limits assumed): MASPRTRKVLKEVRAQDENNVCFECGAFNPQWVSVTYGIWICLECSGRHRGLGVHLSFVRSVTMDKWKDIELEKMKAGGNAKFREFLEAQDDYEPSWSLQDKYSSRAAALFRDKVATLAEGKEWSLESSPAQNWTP
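system = rat Arfgap1 catalytic domain, aa 1-136 | technique = FP, GDP Alexa 633 tracer displaced from anti-GDP antibody, 620/688 nm | compound = one concentration, 16.5 µM, DMSO 1.26% | medium = HEPES-based buffer, pH 7.5 | timing = compound-enzyme preincubation 20 min, reaction 120 min, detection 60 min, 25 °C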
ASAP1 inh = blocks human ASAP1-stimulated Arf1 GTP hydrolysis | GDP FP detection | inhibition, % at 16.5 µM | Q9ULH1 | 360,000 compounds, 0.19% hits; in the data active means inhibition above about 25%;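 further: 0% = vehicle with enzyme and substrate and 100% = no enzyme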
Target sequence (Q9ULH1 325-724 limits assumed): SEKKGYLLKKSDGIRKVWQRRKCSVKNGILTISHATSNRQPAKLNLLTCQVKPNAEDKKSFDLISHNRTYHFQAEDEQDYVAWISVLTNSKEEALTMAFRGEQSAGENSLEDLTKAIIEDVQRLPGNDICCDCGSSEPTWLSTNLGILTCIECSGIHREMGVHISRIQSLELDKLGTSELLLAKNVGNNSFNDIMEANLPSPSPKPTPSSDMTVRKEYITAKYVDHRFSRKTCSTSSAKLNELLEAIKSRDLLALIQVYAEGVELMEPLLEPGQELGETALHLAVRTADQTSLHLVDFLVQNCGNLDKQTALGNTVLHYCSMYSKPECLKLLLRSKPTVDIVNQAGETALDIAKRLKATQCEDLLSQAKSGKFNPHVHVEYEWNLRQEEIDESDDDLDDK
Active calls of the source: *; / = no result shown. Rows were chosen to be rich in hits. Some 1.4% of all compounds tested hit in one or more screens of this group.

SMILES | MsrA inh | bovine MsrA act | ARFGAP1 inhibitor | ASAP1 inh
O=C(Cc1cccc2ccccc12)Nc1ccc(-c2cc3ccccc3oc2=O)cc1 | 5.3* | -2 | 10 | -1
Cc1nc(-c2ccc([N+](=O)[O-])cc2)sc1C(=O)O | 4.6* | -16 | 8 | -1
CC(=O)Nc1cc2c(cc1[N+](=O)[O-])OCCO2 | 4.6* | 0 | 0 | -9
O=C(Nc1ccccn1)c1cccs1 | 1 | -9 | -1 | -8
COc1ccc2nc(NC(=O)CN(c3ccc(C)cc3)S(=O)(=O)c3c(C)nn(C)c3C)sc2c1 | 0 | -3 | 28* | 7
CC(=O)NC(CC(=O)OCC(=O)N1CCc2ccccc21)c1ccccc1 (configuration not stated) | 0 | -2 | -7 | -20
Cc1ccc(C(=O)N/C(=C\c2ccc3c(c2)OCO3)C(=O)Nc2ccc(C(=O)O)cc2)cc1 | 4.6* | -7 | -7 | -8
CC(=O)Nc1ccc(SCCCC(=O)c2ccccc2)cc1 | -2 | -5 | -7 | 17
Cc1cc(-n2c(C)cc(C(=O)CSc3ccc4c(c3)OCCO4)c2C)no1 | 1 | 24* | 9 | 1
O=C(CN1C(=O)N/C(=C\c2ccccc2OCc2ccc(C(=O)O)cc2)C1=O)Nc1ccc(F)cc1 | 4.7* | -8 | 2 | -3
CCN(CC)c1ccc(C2N(C(=O)N3CCOCC3)CCN2S(=O)(=O)c2ccc(C)cc2)cc1 (configuration not stated) | 4.6* | -12 | 0 | -2
CC1=NN(c2ccccc2)C(=O)/C1=C/c1ccc(Cl)cc1 | 1 | -2 | 28* | -10
NC(=O)c1nn2c(C(F)(F)F)cc(-c3ccccc3)nc2c1Br | 4.6* | -8 | 6 | -2
COc1ccc(C)cc1S(=O)(=O)Nc1cccc(C)c1 | 0 | 0 | -6 | 7
Cc1cc(/C=C(/C#N)c2cccc(Cl)c2)c(C)n1C | 4.6* | -4 | 11 | 2
C=CCNC(=S)Nc1sc2c(c1C(=O)OCC)CC(C)(CC)OC2 (configuration not stated) | 4.6* | 3 | 8 | -5
CCOc1ccccc1NC(=O)CCc1nnc2ccc(N3CCC4(CC3)OCCO4)nn12 | -1 | -3 | -8 | 1
CN(C)CCNC(=O)c1cccc(-c2cnc3c(NC=O)cc(-c4cccc(F)c4)cn23)c1 | 0 | -1 | 4 | 10
O=C(OCC(=O)c1ccc(Cl)cc1Cl)c1ccc2c(c1)C(=O)N(c1cccc3ncccc13)C2=O | 0 | -1 | -3 | 114*
COc1ccccc1NC(=O)Nc1ccc2c(c1)OCCO2 | 1 | -5 | 9 | 12
N#C/C(=C\Nc1ccc2cn[nH]c2c1)c1nc(-c2ccc(Cl)cc2)cs1 | 1 | -2 | 15 | 29*
Cc1ccc(NC2CCCN(C(=O)c3ccc4[nH]ccc4c3)C2)cc1C (configuration not stated) | -1 | -2 | 2 | 1
CCCCCCCNC(=O)C1(CC2CC(c3ccc(Cl)cc3)=NO2)CCN(C(=O)C2(C)CC2)CC1 (configuration not stated) | / | 8.5* | / | /
CC1CCCN(CCCNC(=O)c2coc3nc4ccccc4nc23)C1 (configuration not stated) | 0 | 1 | 4 | 4
CCCCNc1ccc2c(c1)OC[C@H](Cc1ccccc1)NS2(=O)=O | 0 | / | 0 | -3
SMILES | MsrA inh | bovine MsrA act | ARFGAP1 inhibitor | ASAP1 inh
O=C1C(C2=C(O)c3ccccc3C2=O)=Nc2ccccc21 | 0 | -4 | 16 | 39*
CCCCC(CC)CN=C(N)NC(N)=NCCCCCCN=C(N)NC(N)=NCC(CC)CCCC (configuration not stated) | / | 9.7* | / | /
COC(=O)N/N=C/c1ccc(-c2ccc(C)c(Cl)c2)o1 | 2 | -5 | -8 | -4
Cc1ccc(NC(=O)COC(=O)c2ccc(Cl)nc2)cc1S(=O)(=O)N1CCCCC1 | 0 | -11 | -2 | 3
CC(=O)c1sc(Nc2ccccn2)nc1C | 4 | -7 | 26* | 6
Cc1ccc(/C=N/n2c(C)n[nH]c2=S)o1 | 4.6* | 0 | -5 | 4
O=C(CSCC(=O)Nc1nc(-c2ccc3c(c2)OCO3)cs1)Nc1nccs1 | 2 | 7 | -4 | 9
Oc1ccc(-c2csc(Nc3ccccn3)n2)c(O)c1 | 3 | -5 | 17 | 14
O=c1cc(-c2cc3ccccc3o2)c2cc(O)ccc2o1 | / | -5 | / | /
CC12CN(NC(=O)c3ccccc3F)C3(C#N)CC1CCC23C (configuration not stated) | 1 | -5 | -7 | -4
Cc1ccc2cc3cc(C(=O)NCCCN4CCCC4=O)oc3nc2c1 | 4.6* | -5 | -5 | -15
COc1cc2c(=O)[nH]c3cc([N+](=O)[O-])ccc3c2cc1[N+](=O)[O-] | 1 | -2 | 10 | 2
COc1cc(/C=C(\C#N)C(=O)c2ccc(O)c(O)c2)cc(I)c1O | 4.6* | -8 | -5 | -18
COc1ccc(Cl)cc1NC(=O)c1nnn(CC(=O)Nc2ccc(OC)c(OC)c2)c1N | -1 | -3 | 0 | -7
COc1ccc(Cl)cc1NC(=O)NCC1CCN(Cc2cc(C)ccc2C)CC1 | 0 | 0 | -3 | 4
O=S1(=O)CCSC[C@@H](CN2CCN(c3ccccc3)CC2)N1 | -1 | / | 1 | -2
CCOc1ccccc1C(=O)N/N=C/c1coc2ccc(Cl)cc2c1=O | 2 | -2 | 3 | 5
Cc1ccc(C(=O)NNC(=O)CSc2nnc(C(C)C)n2C)cc1 | 0 | 0 | 10 | -3
COC(=O)c1ccc(Cn2c(C)c(C(=O)Nc3cccc(Oc4ccccc4)c3)sc2=O)o1 | 0 | -3 | 1 | 12
COc1cccc2sc(Nc3nc(-c4cc5ccccc5oc4=O)cs3)nc12 | 1 | -3 | 30* | 23
NNC(=O)COc1ccccc1F | -1 | 0 | 6 | 4
S=c1[nH]ncn2c1cc1oc3ccccc3c12 | 0 | -3 | -10 | -1
CCN1C[C@@H]2[C@@H]3C(=O)N(C)C(=O)[C@@H]3[C@](Cc3ccccc3)(C1=O)N2C(=O)c1ccc(Br)cc1 | -2 | -2 | 11 | 7
O=C(C1=COCCO1)N1CCN(c2nc3ccc([N+](=O)[O-])cc3s2)CC1 | 0 | -3 | 10 | 28*
CCN1CCN(C2=C(NS(=O)(=O)c3ccc(C)cc3)C(=O)c3ccccc3C2=O)CC1 | -1 | 5 | 4 | 11
SMILES | MsrA inh | bovine MsrA act | ARFGAP1 inhibitor | ASAP1 inh
CCCCC(=O)Nc1ccc(C(=O)NNC(=S)NC(=O)c2ccco2)cc1 | 2 | -1 | 9 | -9
CC1Cc2cc(/C=C3/SC(N4CCC(C(N)=O)CC4)=NC3=O)ccc2O1 (configuration not stated) | 4.6* | -3 | 2 | -4
Cc1cccc(N(C(=O)c2ccco2)C(C(=O)NC2CCCC2)c2ccco2)c1C (configuration not stated) | 0 | -8 | 2 | 8
CN(C)/C=N/c1ncc(C(=O)c2ccc3ccccc3c2)s1 | 4.6* | -6 | 18 | -5
CCC(=O)Nc1cc(=O)[nH]c2nc(-c3ccc(Cl)cc3)nn12 | -2 | -4 | 11 | 3
Cc1cccc(NC(=O)CN2C(=O)N/C(=C\c3ccccc3OCc3ccc(C(=O)O)cc3)C2=O)c1 | 3 | -7 | -5 | 10
Cc1ccccc1OCC(=O)N/N=C/c1ccc([N+](=O)[O-])o1 | 4 | -10 | 4 | 0
N#Cc1cc(-c2ccccc2)oc1NC(=O)c1ccco1 | 4.6* | -3 | 7 | 6
